Measurements: ChEMBL document CHEMBL1275344, “Synthesis and antimalarial assessment of a new series of orally active amino-functionalized spiro 1,2,4-trioxanes” (J Med Chem, 2010)
Activity calls are given as the source filed them. No cut-off for these calls is given here.

Assays:
[1] = tested on: Plasmodium yoelii nigeriensis; assay: Antimalarial activity against multidrug-resistant Plasmodium yoelii nigeriensis infected in Swiss mice (Mus musculus) assessed as suppression of parasitaemia at 96 mg/kg, perorally for 4 days relative to control; assay type: functional; details: route oral
Method in brief: (§1)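 Swiss mice of either sex (20 ± 2 g) infected intraperitoneally with 1 × 10⁶ MDR P. yoelii nigeriensis parasites on day 0. Five mice per dose group, given oral doses in groundnut oil, twice daily on days 0–3. Parasitaemia read from day-4 thin blood smears. Suppression = [(C − T)/C] × 100, with C and T the control and treated parasitaemia. 100% means no parasites seen in 50 oil-immersion fields.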

[2] = tested on: Plasmodium yoelii nigeriensis; assay: Antimalarial activity against multidrug-resistant Plasmodium yoelii nigeriensis infected in Swiss mice (Mus musculus) assessed as curated mice (Mus musculus) at 96 mg/kg, peroral for 4 days; assay type: functional, organism-based; set-up: dose 96 mg/kg
Method in brief: (§2)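 Swiss mice of either sex (20 ± 2 g) inoculated intraperitoneally with 1 × 10⁶ MDR P. yoelii nigeriensis parasites on day 0. Five mice per dose group, dosed orally in groundnut oil (0.1 mL), in two divided doses daily from day 0 to 3. Thin blood smears read on day 4, then twice weekly to day 28. Mice without patent infection by day 28 counted as cured. β-Arteether was the positive control.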

[3] = tested on: Plasmodium yoelii nigeriensis; assay: Antimalarial activity against multidrug-resistant Plasmodium yoelii nigeriensis infected in Swiss mice (Mus musculus) assessed as suppression of parasitaemia at 48 mg/kg, peroral for 4 days relative to control; assay type: functional; details: route oral; method in brief: as §1
[4] = Lipophilicity, log P of the compound; assay type: physicochemical; details: octanol/water
[5] = tested on: Plasmodium yoelii nigeriensis; assay: Antimalarial activity against multidrug-resistant Plasmodium yoelii nigeriensis infected in Swiss mice (Mus musculus) assessed as curated mice (Mus musculus) at 48 mg/kg, peroral for 4 days; assay type: functional, organism-based; set-up: dose 48 mg/kg; method in brief: as §2
[6] = tested on: Plasmodium yoelii nigeriensis; assay: Antimalarial activity against multidrug-resistant Plasmodium yoelii nigeriensis infected in Swiss mice (Mus musculus) assessed as suppression of parasitaemia at 24 mg/kg, peroral for 4 days relative to control; assay type: functional; details: route oral; method in brief: as §1
[7] = tested on: Plasmodium yoelii nigeriensis; assay: Antimalarial activity against multidrug-resistant Plasmodium yoelii nigeriensis infected in Swiss mice (Mus musculus) assessed as curated mice (Mus musculus) at 24 mg/kg, peroral for 4 days; assay type: functional, organism-based; set-up: dose 24 mg/kg; method in brief: as §2
[8] = tested on: Plasmodium yoelii nigeriensis; assay: Antimalarial activity against multidrug-resistant Plasmodium yoelii nigeriensis infected in Swiss mice (Mus musculus) assessed as suppression of parasitaemia at 12 mg/kg, peroral for 4 days relative to control; assay type: functional; details: route oral; method in brief: as §1
[9] = tested on: Plasmodium yoelii nigeriensis; assay: Antimalarial activity against multidrug-resistant Plasmodium yoelii nigeriensis infected in Swiss mice (Mus musculus) assessed as curated mice (Mus musculus) at 12 mg/kg, peroral for 4 days; assay type: functional, organism-based; set-up: dose 12 mg/kg; method in brief: as §2

Row | Structure (SMILES) | Activity [1] [%] | Activity [2] | Activity [3] [%] | logP [4] | Activity [5] | Activity [6] [%] | Activity [7] | Activity ([8]; 12 mg/kg) [%] | Activity [9] | Activity [8] [%]
1 | C=C(c1ccc2ccc3ccccc3c2c1)C1CCC2(CC1)COC(Nc1cc(Cl)cc(Cl)c1)OO2 (stereo not given) | 100 | Active | 62.5 | 7.7 |  |  |  |  |  | 
2 | C=C(c1ccc2ccc3ccccc3c2c1)C1CCC2(CC1)COC(Nc1ccc(C(F)(F)F)cc1)OO2 (stereo not given) | 100 | Active | 82.22 | 7.51 | inactive |  |  |  |  | 
3 | C=C(c1cccc2ccccc12)C1CCC2(CC1)COC(Nc1ccc(C(F)(F)F)cc1)OO2 (stereo not given) | 100 | Active | 100 | 6.51 |  |  |  |  |  | 
4 | C=C(c1ccc2ccc3ccccc3c2c1)C1CCC2(CC1)COC(Nc1ccc(F)cc1)OO2 (stereo not given) | 100 | Active | 100 | 6.74 |  |  |  |  |  | 
5 | C=C(c1ccc2ccc3ccccc3c2c1)C1CCC2(CC1)COC(Nc1ccc(OC)cc1)OO2 (stereo not given) | 100 | Active | 100 | 6.46 |  |  |  |  |  | 
6 | C=C(c1ccc2ccc3ccccc3c2c1)C1CCC2(CC1)COC(Nc1ccccc1-c1ccccc1)OO2 (stereo not given) | 100 | Active | 74.36 | 8.26 | inactive |  |  |  |  | 
7 | C=C(c1ccc2c(c1)Cc1ccccc1-2)C1CCC2(CC1)COC(Nc1cc(Cl)cc(Cl)c1)OO2 (stereo not given) | 100 | inactive |  | 7.44 |  |  |  |  |  | 
8 | C=C(c1ccc2c(c1)Cc1ccccc1-2)C1CCC2(CC1)COC(Nc1ccc(Cl)cc1)OO2 (stereo not given) | 100 | Active |  | 6.88 |  |  |  |  |  | 
9 | C=C(c1cccc2ccccc12)C1CCC2(CC1)COC(Nc1ccccc1)OO2 (stereo not given) | 100 | Active | 100 | 5.59 |  |  |  |  |  | 
10 | C=C(c1cccc2ccccc12)C1CCC2(CC1)COC(Nc1cccc(C(F)(F)F)c1)OO2 (stereo not given) | 100 | Active | 100 | 6.51 |  |  |  |  |  | 
11 | C=C(c1ccc2c(c1)Cc1ccccc1-2)C1CCC2(CC1)COC(Nc1ccccc1)OO2 (stereo not given) | 100 | Active | 100 | 6.33 |  |  |  |  |  | 
12 | C=C(c1ccc2c(c1)Cc1ccccc1-2)C1CCC2(CC1)COC(Nc1ccc(C)cc1)OO2 (stereo not given) | 100 | Active | 100 | 6.81 |  |  |  |  |  | 
13 | C=C(c1ccc2ccccc2c1)C1CCC2(CC1)COC(Nc1cc(Cl)cc(Cl)c1)OO2 (stereo not given) | 100 | Active | 100 | 6.71 |  |  |  |  |  | 
14 | C=C(c1ccc2ccc3ccccc3c2c1)C1CCC2(CC1)COC(Nc1cccc(C(F)(F)F)c1)OO2 (stereo not given) | 100 | Active | 100 | 7.51 | inactive |  |  |  |  | 
15 | C=C(c1ccc2c(c1)Cc1ccccc1-2)C1CCC2(CC1)COC(Nc1ccc(OC)cc1)OO2 (stereo not given) | 100 | Active | 100 | 6.2 | inactive |  |  |  |  | 
16 | C=C(c1ccc2ccccc2c1)C1CCC2(CC1)COC(Nc1ccc(F)cc1)OO2 (stereo not given) | 100 | Active | 100 | 5.75 |  | 100 |  |  |  | 
17 | C=C(c1ccc2c(c1)Cc1ccccc1-2)C1CCC2(CC1)COC(Nc1cccc(C(F)(F)F)c1)OO2 (stereo not given) | 100 | Active | 100 | 7.25 | inactive |  |  |  |  | 
18 | C=C(c1ccc2ccc3ccccc3c2c1)C1CCC2(CC1)COC(Nc1ccc(C)cc1)OO2 (stereo not given) | 100 | Active | 100 | 7.07 | Active | 100 |  |  |  | 
19 | C=C(c1ccc2ccccc2c1)C1CCC2(CC1)COC(Nc1ccccc1-c1ccccc1)OO2 (stereo not given) | 100 | Active | 100 | 7.26 |  |  |  |  |  | 
20 | C=C(c1ccc2ccccc2c1)C1CCC2(CC1)COC(Nc1ccc(C(F)(F)F)cc1)OO2 (single isomer, unassigned; more polar) [listing 1 of 2 here] |  | Active |  |  | Active |  | Active |  |  | 

Row | Structure (SMILES) | Activity [1] [%] | Activity [2] | Activity [3] [%] | logP [4] | Activity [5] | Activity [6] [%] | Activity [7] | Activity ([8]; 12 mg/kg) [%] | Activity [9] | Activity [8] [%]
21 | C=C(c1ccc2c(c1)Cc1ccccc1-2)C1CCC2(CC1)COC(Nc1ccccc1-c1ccccc1)OO2 (stereo not given) | 100 | inactive |  | 8 |  |  |  |  |  | 
22 | C=C(c1ccc2ccccc2c1)C1CCC2(CC1)COC(Nc1ccc(C)cc1)OO2 (stereo not given) | 100 | Active | 100 | 6.08 |  |  |  |  |  | 
23 | C=C(c1cccc2ccccc12)C1CCC2(CC1)COC(Nc1ccc(F)cc1)OO2 (stereo not given) | 100 | Active | 100 | 5.75 |  |  |  |  |  | 
24 | C=C(c1cccc2ccccc12)C1CCC2(CC1)COC(Nc1cc(Cl)cc(Cl)c1)OO2 (stereo not given) | 100 | Active | 100 | 6.71 |  |  |  |  |  | 
25 | C=C(c1ccc2c(c1)Cc1ccccc1-2)C1CCC2(CC1)COC(Nc1ccc(C(F)(F)F)cc1)OO2 (stereo not given) | 100 | Active | 100 | 7.25 |  |  |  |  |  | 
26 | C=C(c1ccc2c(c1)Cc1ccccc1-2)C1CCC2(CC1)COC(Nc1ccc(F)cc1)OO2 (stereo not given) | 100 | Active | 100 | 6.48 |  |  |  |  |  | 
27 | C=C(c1ccc2ccccc2c1)C1CCC2(CC1)COC(Nc1cccc(C(F)(F)F)c1)OO2 (stereo not given) | 100 | Active | 100 | 6.51 |  |  |  |  |  | 
28 | C=C(c1cccc2ccccc12)C1CCC2(CC1)COC(Nc1ccc(OC)cc1)OO2 (stereo not given) | 100 | Active | 100 | 5.46 |  |  |  |  |  | 
29 | C=C(c1ccc2ccccc2c1)C1CCC2(CC1)COC(Nc1ccc(OC)cc1)OO2 (stereo not given) | 100 | Active | 100 | 5.46 |  |  |  |  |  | 
30 | C=C(c1ccc2ccccc2c1)C1CCC2(CC1)COC(Nc1ccc(C(F)(F)F)cc1)OO2 (single isomer, unassigned; more polar) [listing 2 of 2 here] |  |  |  |  |  |  |  | 100 |  | 
31 | C=C(c1ccc2ccc3ccccc3c2c1)C1CCC2(CC1)COC(Nc1ccc(Cl)cc1)OO2 (stereo not given) | 100 | Active | 76.9 | 7.14 |  |  |  |  |  | 
32 | C=C(c1cccc2ccccc12)C1CCC2(CC1)COC(Nc1ccccc1-c1ccccc1)OO2 (stereo not given) | 100 | Active | 100 | 7.26 |  |  |  |  |  | 
33 | C=C(c1cccc2ccccc12)C1CCC2(CC1)COC(Nc1ccc(C)cc1)OO2 (stereo not given) | 100 |  | 100 | 6.08 |  |  |  |  |  | 
34 | C=C(c1ccc2ccc3ccccc3c2c1)C1CCC2(CC1)COC(Nc1ccccc1)OO2 (stereo not given) | 100 | Active | 100 | 6.59 |  | 100 |  |  |  | 
35 | C=C(c1cccc2ccccc12)C1CCC2(CC1)COC(Nc1ccc(Cl)cc1)OO2 (stereo not given) | 100 |  | 100 | 6.15 |  |  |  |  |  | 
36 | C=C(c1ccc2ccccc2c1)C1CCC2(CC1)COC(Nc1ccc(Cl)cc1)OO2 (stereo not given) | 100 | Active | 100 | 6.15 | Active | 100 | inactive |  | inactive | 60
37 | C=C(c1ccc2ccccc2c1)C1CCC2(CC1)COC(Nc1ccc(C(F)(F)F)cc1)OO2 (single isomer, unassigned; less polar) [listing 1 of 2 here] | 100 |  | 100 | 6.51 |  | 100 |  | 6.25 |  | 
38 | CCO[C@H]1O[C@@H]2O[C@@]3(C)CC[C@H]4[C@H](C)CC[C@@H]([C@H]1C)[C@@]24OO3 [ARTEMOTIL] |  |  | 100 |  | Active | 100 |  |  |  | 
39 | C=C(c1ccc2ccccc2c1)C1CCC2(CC1)COC(Nc1ccccc1)OO2 (stereo not given) | 100 | Active | 100 | 5.59 |  |  |  |  |  | 
40 | C=C(c1ccc2ccccc2c1)C1CCC2(CC1)COC(Nc1ccc(C(F)(F)F)cc1)OO2 (single isomer, unassigned; less polar) [listing 2 of 2 here] |  | Active |  |  | Active |  | Active |  | inactive | 
